Measurements from different studies.
Compare with care: the assays were run in different laboratories.
SMARCA2: SWI/SNF-related matrix-associated actin-dependent regulator of chromatin subfamily A member 2 (SMARCA2, Homo sapiens, UniProt P51531)
PADI2: Protein-arginine deiminase type-2 (PADI2, Homo sapiens, UniProt Q9Y2J8)
BRAF V600E: Serine/threonine-protein kinase B-raf (BRAF, Homo sapiens, UniProt P15056, V600E)
BPTF: Nucleosome-remodeling factor subunit BPTF (BPTF, Homo sapiens, UniProt Q12830)
Blk: Tyrosine-protein kinase Blk (Blk, Mus musculus, UniProt P16277)
DRD2: D(2) dopamine receptor (DRD2, Homo sapiens, UniProt P14416)

CCC(/C=C1\CCn2c1nc(=O)c1ccc(O)cc12)CC
ΔTm (SMARCA2; thermal stability, DSF; 100 µM): -0.07 °C

CCN1CCCn2c1nc1c2c(=O)n(C)c(=O)n1C
inhibition (Adenosine receptor A3 (ADORA3, Homo sapiens, UniProt P0DMS8); ligand displacement, radioligand; 10 µM, cell membranes): 5%

CC(C)(C)n1nnc([C@H](CCCNC(=N)CF)NC(=O)c2ccccc2C(=O)O)n1
kinact/KI (PADI2; enzyme activity, inhibitor): 2020 M⁻¹ s⁻¹

Cc1ccc(C(CS(=O)(=O)c2ccccc2)=NN=C2N=C(c3ccc(Br)cc3)CS2)cc1
inhibition (BRAF V600E; enzyme activity, inhibitor, ATP luminescence; 10 µM): 92%

NS(=O)(=O)c1ccc(Nc2nc(-c3ccc(F)cc3)c3ccccc3n2)cc1
remaining binding (BPTF; binding, competition with immobilised ligand; 1 µM): 63%

CC/C=C1\CCn2c1nc(=O)c1c(Cl)cccc12
ΔTm (SMARCA2; thermal stability, DSF; 100 µM): -1.47 °C

Cc1ccc(Nc2nccc(N(C)c3ccc4c(C)n(C)nc4c3)n2)cc1S(N)(=O)=O
inhibition (Blk; enzyme activity, inhibitor; 10 µM): 73%

NCCCC[C@H](NC(=O)[C@@H]1CCCN1C(=O)[C@@H]1CSSC[C@H](NC(=O)CNC(=O)CNC(=O)CN)C(=O)N[C@@H](Cc2ccc(O)cc2)C(=O)N[C@@H](Cc2ccccc2)C(=O)N[C@@H](CCC(N)=O)C(=O)N[C@@H](CC(N)=O)C(=O)N1)C(=O)NCC(N)=O
Emax (Vasopressin V2 receptor (AVPR2, Homo sapiens, UniProt P30518); cAMP, agonist, TR-FRET; CHO-K1): ~100%

Nc1ncnc2occ(-c3ccc(NC(=O)Nc4cc(C(F)(F)F)ccc4F)cc3)c12
remaining signal (Epidermal growth factor receptor (EGFR, Homo sapiens, UniProt P00533, G719S); cell-free assay; 20 µM): 11%

CCC(/C=C1\CCn2c1nc(=O)c1c(Cl)c(Cl)ccc12)CC
ΔTm (SMARCA2; thermal stability, DSF; 100 µM): 2.86 °C

CC(C)(C)n1nnc([C@H](CCCNC(=N)CCl)NC(=O)c2ccc(-c3ccccc3)cc2)n1
kinact/KI (PADI2; enzyme activity, inhibitor): 182 M⁻¹ s⁻¹

Cc1cc2c(cc1N1C(=O)c3cccc4c(Cl)ccc(c34)C1=O)n(C)c(=O)n2C
ΔTm (BPTF; thermal stability, DSF; 10 µM): 0 °C

Cc1ccc(C(=O)Nc2ccc(CN3CCN(C)CC3)c(C(F)(F)F)c2)cc1C#Cc1cnc2cccnn12
remaining activity (Serine/threonine-protein kinase Nek5 (NEK5, Homo sapiens, UniProt Q6P3R8); enzyme activity, inhibitor; 23.5 nM): 97%

Cc1ccc(C(CS(=O)(=O)c2ccccc2)=NNc2nc(-c3ccc(OCCCCOc4ccc(-c5csc(NN=C(CS(=O)(=O)c6ccccc6)c6ccc(C)cc6)n5)cc4)cc3)cs2)cc1
inhibition (BRAF V600E; enzyme activity, inhibitor, ATP luminescence; 10 µM): 91%

CCC(C)/C=C1\CCn2c1nc(=O)c1c(Cl)cccc12 (stereo not drawn)
ΔTm (SMARCA2; thermal stability, DSF; 100 µM): 3.77 °C

Cc1cc(=O)oc2cc(NC(=O)[C@@H](N)CCCNC(=N)N)ccc12
Km (Endoplasmic reticulum aminopeptidase 2 (ERAP2, Homo sapiens, UniProt Q6P179); enzyme activity, substrate): 88 µM

CC(C)(C)n1nnc([C@H](CCCNC(=N)CF)NC(=O)c2ccc(-c3ccccc3)cc2)n1
kinact/KI (PADI2; enzyme activity, inhibitor): 189 M⁻¹ s⁻¹

NS(=O)(=O)c1ccc(CCNCc2ccc(-c3ccccc3F)o2)cc1
inhibition (DRD2; enzyme activity, inhibitor; 10 µM): 34.6%

N=C(CCl)NCCC[C@H](NC(=O)c1ccc(-c2ccccc2)cc1)c1nn[nH]n1
kinact/KI (PADI2; enzyme activity, inhibitor): 37.2 M⁻¹ s⁻¹

COc1cc2ncnc3c2cc1OCCOCCOc1c(Cl)cccc1N3
remaining activity (Epidermal growth factor receptor (EGFR, Homo sapiens, UniProt P00533, del746-750); enzyme activity, inhibitor, radiometric; 1 µM): 15%

CCCOc1ccc(OC)c(F)c1C(=O)c1ccc(C(=O)N[C@@H]2CNC[C@H]2NC(=O)c2ccc3[nH]ncc3c2)cc1
remaining activity (Blk; enzyme activity, inhibitor; 10 µM): 42%

C[S+]([O-])c1ccc(-c2nc(-c3ccncc3)c(-c3ccc(F)cc3)[nH]2)cc1 (stereo not drawn)
ΔTm (SMARCA2; thermal stability, DSF; 10 µM): 0.31 °C

CC(C)c1ccccc1OCCOCC(O)CN1CCN(c2cccc(C(F)(F)F)c2)CC1 (stereo not drawn)
inhibition (DRD2; enzyme activity, inhibitor; 10 µM): 37.8%

Oc1ccc(-c2nc(-c3ccncc3)c(-c3ccc(F)cc3)[nH]2)cc1
ΔTm (BPTF; thermal stability, DSF; 10 µM): 0.18 °C

Fc1cccc(-n2cnc3c(NCc4nc5c(F)c(F)ccc5[nH]4)nc(N4CCOCC4)nc32)c1
binding vs control (Microtubule-associated serine/threonine-protein kinase 1 (MAST1, Homo sapiens, UniProt Q9Y2H9); binding, competition with immobilised ligand; 10 µM): 23%

CC(=O)N[C@H]1CSSC[C@@H](C(=O)N[C@@H](Cc2c[nH]c3ccccc23)C(N)=O)NC(=O)[C@H](Cc2ccccc2)NC(=O)[C@H](CCCNC(=N)N)NC1=O
inhibition (Melanocortin receptor 3 (MC3R, Homo sapiens, UniProt P41968); ligand displacement, radioligand; 10 µM, 40 min): 42%

Cc1ccc(C(CS(=O)(=O)c2ccccc2)=NN=C2N=C(c3ccc(C)cc3)CS2)cc1
inhibition (BRAF V600E; enzyme activity, inhibitor, ATP luminescence; 1 µM): 65%

NC1=NCC(c2cccc3ccccc23)OC1 (stereo not drawn)
ΔTm (Beta-secretase 1 (BACE1, Homo sapiens, UniProt P56817); thermal stability, DSF; 2.1 mM, pH 5.4): 0.63 °C

CC(C)(C)/C=C1\CCn2c1nc(=O)c1c(Cl)cccc12
ΔTm (SMARCA2; thermal stability, DSF; 100 µM): -0.14 °C

Cc1ccc(C(CS(=O)(=O)c2ccccc2)=NNc2nc(C)c(N=Nc3cccc(C)c3)s2)cc1
inhibition (BRAF V600E; enzyme activity, inhibitor, ATP luminescence; 10 µM): 92%

CCC(/C=C1\CCn2c1nc(=O)c1ccc(OC)cc12)CC
ΔTm (SMARCA2; thermal stability, DSF; 100 µM): 0 °C

Cc1cnc(NC2CCOCC2)nc1-n1cnc(C(=O)NC(CN)c2cc(F)cc(Cl)c2)c1 (stereo not drawn)
remaining activity (Blk; enzyme activity, inhibitor, radiometric; 1 µM): 106%

CCC(/C=C1\CCn2c1nc(=O)c1cc(Cl)ccc12)CC
ΔTm (SMARCA2; thermal stability, DSF; 100 µM): -0.49 °C

Cc1cnc(Nc2ccc(OCCN3CCCC3)cc2)nc1Nc1cccc(S(=O)(=O)NC(C)(C)C)c1
ΔTm (SMARCA2; thermal stability, DSF; 10 µM): -0.09 °C

N=C(CF)NCCC[C@H](NC(=O)c1ccc(-c2ccccc2)cc1)c1nn[nH]n1
kinact/KI (PADI2; enzyme activity, inhibitor): 17.2 M⁻¹ s⁻¹

O=c1nc2n(c3cccc(Cl)c13)CC/C2=C\c1ccccc1
ΔTm (SMARCA2; thermal stability, DSF; 100 µM): 2.14 °C
